Bioassay records from PubChem BioAssay.
S1P1 ag-PAM: S1P1 (human) agonism or agonism potentiation | P21453 | AID 449 | S1P1 CRE-bla cells, forskolin, beta-lactamase FRET, potentiator mode; S1P1 agonist co-added at EC20, 2 nM; 100% = saturating reference agonist, 0% = basal | hit rate 0.57% among 56,000 | activation, % at 9.5 µM;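 active means activation above a cutoff set at the mean activation of all tested compounds plus 3 SD, cut at about 54% in these data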;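 further: forskolin at 4 µM as EC80 and the EC20 agonist is SEW2871; 100% = SEW2871 at its EC100 plus forskolin at EC80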
S1P3 agonist: agonists of human S1P3 receptor | Q99500 | S1P3 NFAT-BLA reporter cells, agonism, FRET ratio; relative to 1 µM S1P, basal subtracted | activation, % at 4.5 µM | hit rate 0.1% among 60,000 | AID 373;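 active means activation above the screen-wide mean plus 3 SD, cut at about 4.5% in these data, passing the limit was not always enough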
Target sequence (Q99500 whole entry, looked up): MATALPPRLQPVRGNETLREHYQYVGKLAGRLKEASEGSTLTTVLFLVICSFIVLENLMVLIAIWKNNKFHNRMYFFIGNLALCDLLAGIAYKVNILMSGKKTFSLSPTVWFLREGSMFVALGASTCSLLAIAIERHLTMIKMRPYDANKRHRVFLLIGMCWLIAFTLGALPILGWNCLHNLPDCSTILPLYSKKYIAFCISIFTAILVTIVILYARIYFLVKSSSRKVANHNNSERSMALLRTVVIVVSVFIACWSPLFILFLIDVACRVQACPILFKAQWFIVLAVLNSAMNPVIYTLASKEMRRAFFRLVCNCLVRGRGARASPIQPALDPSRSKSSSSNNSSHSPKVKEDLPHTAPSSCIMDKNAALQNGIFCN
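Assay system: CHO cells stably expressing human S1P3, Gα16 and NFAT-β-lactamase reporter. Timing: overnight plating, 4 h compound 37 °C, 2 h substrate RT. Signal: β-lactamase FRET emission ratio 460/535 nm. Measure: percent activation versus median 1 µM S1P response, basal-subtracted, per plate. Repeats: primary screen single test, confirmation screen in triplicate.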
5HT1a antag: 5-HT1a (human) receptor antagonism | AID 612 | CHO 5-HT1a Ga15 NFAT-bla reporter, antagonist mode | P08908 | inhibition, % at 10 µM | hit rate 0.68% among 62,000;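 active means inhibition above the mean of all tested compounds plus 3 SD, cut at about 43% in these data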;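 further: receptor stimulated by 5-CT agonist at 100 nM near EC80; beta-lactamase reporter measured by ratiometric fluorescence of a cleavable substrate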
HTR1A agonist: 5-HT1a (human) receptor agonism; P08908; CHO 5-HT1a Ga15 NFAT-bla reporter, FRET ratio; 0% basal, 100% maximal reference agonist; activation, % at 10 µM; hit rate 0.56% among 65,000;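 active means activation above the screen-wide mean activation plus 3 SD, cut at about 19% in these data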;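 further: 0% = DMSO wells and 100% = 5-CT at EC100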
5HT1E ag: activates the human 5-HT1E serotonin receptor; P28566; CHO 5-HT1E Ga15 NFAT-bla reporter, FRET; 0% DMSO wells, 100% control agonist wells; activation, % at 6 µM; hit rate 0.69% among 65,000;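 active means activation above a set limit, the screen-wide mean activation plus 3 SD, cut at about 8.5% in these data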;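 further: 100% = positive control agonist at 1 µM giving full maximal response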
HTR1E antagonist: blocks the human 5-HT1E serotonin receptor | P28566 | CHO 5-HT1E Ga15 NFAT-bla reporter, FRET, antagonist | AID 571 | inhibition, % at 6 µM | hit rate 0.99% among 65,000;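 active means inhibition above a set limit, the mean inhibition across every tested compound plus 3 SD, cut at about 29% in these data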;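 further: signal is the 460 over 535 nm emission ratio of beta-lactamase substrate; 0% = agonist plus DMSO wells and 100% = wells without agonist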
Active calls of the source: *; nt = no result given. Hits are enriched below; roughly 3% of the tested compounds scored in any of these assays.

SMILES	S1P1 ag-PAM	S1P3 agonist	5HT1a antag	HTR1A agonist	5HT1E ag	HTR1E antagonist
CC(=O)OC1C2CCCC1C(N1CCCC1)CC2 (centres undefined)	-7	0	10	-4	0	2
Nc1c(C(=O)NC2CCCC2)c2nc3ccccc3nc2n1CC1CCCO1 (centres undefined)	-112	8.2*	-10	28*	7	-8
CCCCCCn1c(N)c(C(=O)NCCN2CCOCC2)c2nc3ccccc3nc21	-130	10*	-19	11	3	3
CCN1CC=C(c2c[nH]c3ccccc23)CC1	15	-1	-1	-1	100*	-5
CCn1nc(-c2cccs2)nc2c(=O)n(C)c(=O)nc1-2	96*	-2	82*	11	1	96*
CCCCc1nc(N2CCNCC2)c(C#N)c2c1CSC(C)(C)C2	-20	-3	nt	-1	10*	9
Nc1c(C(=O)NCc2ccco2)c2nc3ccccc3nc2n1CCN1CCCCC1	-123	11*	nt	6	0	-23
CCCCOC(=O)C1=C(N)OC2=C(C(=O)CC(C)(C)C2)[C@]12C(=O)N(C)c1ccccc12	4	0	12	-1	0	-8
CC(=NCCCN1CCOCC1)c1c(O)n(-c2ccccc2C)c(=O)[nH]c1=O	-18	0	-1	-2	0	1
Cc1[nH]c2c(Cl)cccc2c1CCN	5	-1	6	-1	71*	7
c1ccc2c(CN3CCCCCCC3)c[nH]c2c1	nt	4	34	2	-1	0
CC[C@@H](CO)NC(=O)[C@@H]1C=C2c3cccc4c3c(cn4C)C[C@H]2N(C)C1	-19	-3	nt	53*	95*	-6
COc1ccc(CCN(C)Cc2c(F)cccc2F)cc1OC	-19	-2	-15	-1	0	5
Nc1c(C(=O)NCc2ccco2)c2nc3ccccc3nc2n1Cc1ccc(F)cc1	-64	12	nt	16	2	-14
CC(=O)c1cccc(OCC(O)CN2CC=C(c3ccccc3)CC2)c1 (centres undefined)	-4	-1	65*	5	-1	11
N#Cc1c(/N=C/c2c(O)n(Cc3ccco3)c(=O)[nH]c2=O)sc2c1CCCC2	6	0	-8	-1	-1	-10
CCCCNC(=O)c1c(N)n(CCCOC)c2nc3ccccc3nc12	nt	nt	18	17	4	20
CN(C)c1nc(OCCNC(=O)COc2ccc(Cl)cc2Cl)nc(N2CCCCC2)n1	nt	0	-3	-1	0	102*
Cn1c(O)c(C(=NCCN2CCCCC2)c2ccccc2Cl)c(=O)n(C)c1=O	-19	0	43*	-1	-1	-11
COc1ccc(Cn2c(N)c(C(=O)NCc3ccco3)c3nc4ccccc4nc32)cc1OC	-125	4	33	3	2	19
CC(C)[C@H]1C(=O)N2CCC[C@H]2[C@]2(O)O[C@](NC(=O)[C@@H]3C=C4c5cccc6[nH]cc(c56)C[C@H]4N(C)C3)(C(C)C)C(=O)N12	-38	18	nt	102*	4	-1
COc1cc2nc(CN3CC=C(c4ccccc4)CC3)[nH]c(=O)c2cc1OC	22	1	44*	1	0	1
CC(N)Cc1c[nH]c2cc3c(cc12)OCCO3 (centres undefined)	1	-1	8	-1	5	5
C#CCN1C(=O)C2(C(C#N)=C(N)OC(C)=C2C(=O)OCc2ccccc2)c2ccccc21 (centres undefined)	12	0	8	0	-1	15
Cc1ccccc1NC1=NCC(C)S1 (centres undefined)	nt	0	-4	2	1	-5
SMILES	S1P1 ag-PAM	S1P3 agonist	5HT1a antag	HTR1A agonist	5HT1E ag	HTR1E antagonist
CC(=O)Nc1ccc2c(c1)CC1(C(=O)N(C)C(=O)N(C)C1=O)C1CCCN21 (centres undefined)	-14	-1	-13	-3	0	1
CCC(=NCCN1CCCCC1)c1c(O)n(C)c(=O)n(C)c1=O	-4	-2	nt	-1	0	-6
O=C(CCCN1CCC2(CC1)C(=O)NCN2c1ccccc1)c1ccc(F)cc1	-37	0	nt	-2	16*	-30
COc1ccc(Cc2nccc3cc(OC)c(OC)cc23)cc1OC	8	2	nt	-3	0	41*
CC(=O)C1C2c3ccccc3OC1(C)N=c1s/c(=C/c3cn(C)nc3C)c(=O)n12 (centres undefined)	-30	0	-6	0	-1	-4
Nc1ccc(N2CCN(Cc3ccccc3Cl)CC2)c(Cl)c1	4	-1	3	0	-1	-8
CCCCc1ccc2[nH]cc(CCN)c2c1	4	0	-8	69*	106*	-3
CCC(=O)OC1(c2cccc(C)c2)CC(C)N(C)CC1C (centres undefined)	-10	-1	13	-2	0	3
CNCC(O)c1cccc(OC(=O)c2ccccc2C)c1 (centres undefined)	-3	-1	0	3	9.4*	-3
COC(=O)c1c(C)[nH]c(C(=O)C(Cc2ccccc2)N(C)C)c1C (centres undefined)	16	0	2	-4	1	13
c1cc2n(c1)-c1c(ccc3c1OCO3)CNC2c1ccc2c(c1)OCO2 (centres undefined)	25	0	36	0	0	11
COc1ccc(Cn2c(N)c(C(=O)NCc3ccco3)c3nc4ccccc4nc32)cc1	-298	7.5*	21	-4	0	7
CCCCCCn1c(O)c(C(C)=NC)c(=O)[nH]c1=O	13	-1	nt	0	1	1
CCC(=NCCOc1ccc(Cl)cc1)c1c(O)n(C)c(=O)n(C)c1=O	62*	-7	nt	0	-2	16
CN1CC=C(c2c[nH]c3ccccc23)CC1	9	-2	-2	15	106*	-7
CN1CCN(CC(=O)Nc2ccc(Cl)cc2C(=O)c2ccccc2)CC1	-11	-1	-4	2	10*	-4
COc1ccc(C(=O)CN2CCOCC2)cc1F	10	-4	nt	3	1	1
CCn1c(C(=O)N2CCC(C(=O)N3CCC4(CC3)OCCO4)CC2)cc2sccc21	-12	0	-2	-1	-1	-2
COc1cc2c(cc1OC)-c1c(OC)c(OC)cc3c1C(C2)N(C)CC3 (centres undefined)	-21	0	3	6	25*	24
Cc1c2cnn(CC(=O)N3CCC4(CC3)OCCO4)c(=O)c2c(C)n1Cc1ccccc1F	23	0	6	3	-1	-4
Cc1nc2cc(C(F)(F)F)ccc2n1C1CCN(Cc2nnnn2Cc2ccc3c(c2)OCO3)CC1	16	0	9	0	0	37*
